Experimental data gathered from unrelated publications.
Target: Receptor tyrosine-protein kinase erbB-2 (ERBB2, Homo sapiens, UniProt P04626)

| Structure (SMILES) | effect on | action | method | tested at | measurement | result |
| --- | --- | --- | --- | --- | --- | --- |
| C[C@@]1(Cc2ccc(C#N)cc2)C(=O)N(c2cc(Cl)cc(Cl)c2)c2ncc(C(=O)NC3(c4nc(C5CCC5)no4)CC3)n21 | cell-free assay | – | competition with immobilised ligand | 1 µM | remaining binding | 100% |
| Nc1nc(Nc2ccc(S(N)(=O)=O)cc2)nn1C(=O)c1c(F)cccc1F | cell-free assay | – | – | 0.5 µM | remaining signal | 91.1% |
| CN(C)C(=O)Cn1cc(-c2nc([C@@](C)(c3ccc(-c4cnc(N)nc4)cc3)C3CC3)no2)cn1 | cell-free assay | – | competition with immobilised ligand | 1 µM | remaining binding | 100% |
| COc1cc2ncnc(Nc3ccc(Oc4ccccc4)cc3C)c2cc1OC | enzyme activity | inhibitor | – | 1 µM | inhibition | 55% |
| c1ccc(CNc2nc(N3CCOc4ccccc43)nc3c2CCCC3)cc1 | target engagement in cells | inhibitor | chemoproteomics | 20 mM | inhibition | 0.8% |
| CCCOc1ccc([C@H]2[C@H](C(=O)O)[C@@H](c3ccc4c(c3)OCO4)CN2CC(=O)Nc2c(CC)cccc2CC)cc1 | cell-free assay | – | competition with immobilised ligand | 1 µM | remaining binding | 79% |
| COc1cc(Nc2c(C#N)cnc3cc(OCCCN4CCN(C)CC4)c(OC)cc23)c(Cl)cc1Cl | cell-free assay | – | – | 0.5 µM | remaining signal | 32.9% |
| C[C@@H]1CN(c2cc(-c3nn(C)c4ccc(OC5(C)CC5)cc34)ncn2)C[C@H](C)O1 | cell-free assay | – | competition with immobilised ligand | 1 µM | remaining binding | 80% |
| O=C1Nc2ccc(Cl)cc2C1=Cc1cc(Cl)c(O)c(Cl)c1 | cell-free assay | – | – | 0.5 µM | remaining signal | 107% |
| Cc1ccc(C(=O)Nc2ccc(CN3CCN(C)CC3)c(C(F)(F)F)c2)cc1C#Cc1cnc2cccnn12 | enzyme activity | inhibitor | – | 23.5 nM | remaining activity | 44% |
| Nc1ncnc2occ(-c3ccc(NC(=O)Nc4cc(C(F)(F)F)ccc4F)cc3)c12 | cell-free assay | inhibitor | – | 20 µM | remaining signal | 0% |
| COc1cc(Cl)c(C(=O)N[C@@H](CN[C@H]2CC[C@@H](N)CC2)Cc2ccc(C#N)cc2)cc1-c1ccc(CN[C@H](C)c2ccc(C)cc2)o1 | enzyme activity | inhibitor | – | 1 µM | remaining activity | 91% |
| Clc1ccc(Nc2nnc(Cc3ccncc3)c3ccccc23)cc1 | cell-free assay | – | – | 0.5 µM | remaining signal | 101% |
| Cc1sc(C(=O)NC2COC2)cc1-n1cc(NC(=O)Nc2c(F)cccc2Cl)cn1 | enzyme activity | inhibitor | – | 10 µM | remaining activity | 64.1% |
| NS(=O)(=O)c1cc(NC(=O)C2(c3ccccc3Cl)CC2)ccc1Oc1cccc(Cl)c1 | cell-free assay | – | competition with immobilised ligand | 1 µM | remaining binding | 49% |
| CC#CC(=O)Nc1cc2c(Nc3ccc(F)c(Cl)c3)ncnc2cn1 | cell-free assay | – | – | 0.5 µM | remaining signal | 2.36% |
| O=C(NCc1ncc(C(F)(F)F)cc1Cl)c1ccc2c(c1)C1(CCS(=O)(=O)CC1)[C@H](C1CC1)N2S(=O)(=O)c1ccc(F)cc1 | cell-free assay | – | competition with immobilised ligand | 1 µM | remaining binding | 100% |
| COc1ccc(COc2ccc(Cc3cnc(N)nc3N)cc2OC)cc1 | cell-free assay | – | – | 0.5 µM | remaining signal | 106% |
| C[C@H](c1ccc(F)cc1)N(Cc1cccc(C(=O)O)c1)C(=O)c1cnc2ccccc2c1 | cell-free assay | – | competition with immobilised ligand | 1 µM | remaining binding | 100% |
| CC(C)(C)c1nc(-c2cccc(NS(=O)(=O)c3c(F)cccc3F)c2F)c(-c2ccnc(N)n2)s1 | enzyme activity | inhibitor | radiometric | 1 µM | remaining activity | 96% |
| CS(=O)(=O)N1CCCC(NC(=O)[C@H](CCC2CCCCC2)NC(=O)c2ccc(CNc3ncnc4c3nnn4-c3ccccc3)cc2)C1 (stereo partly shown) | cell-free assay | – | competition with immobilised ligand | 0.1 µM | remaining binding | 100% |
| C=CC(=O)Nc1cc(Nc2nccc(Nc3cc(Cl)c(F)cc3C(C)(C)O)n2)c(OC)cc1N1CC[C@@H](N(C)C)C1 | enzyme activity | inhibitor | – | 1 µM | inhibition | 73% |
| COc1cccc2c(NCc3ccccc3)nc(-n3c(N)nc4ccccc43)nc12 | target engagement in cells | inhibitor | chemoproteomics | 20 mM | inhibition | 32.6% |
| O=C(CSc1nc2nccnc2c(=O)n1CCc1ccccc1)Nc1nccs1 | enzyme activity | inhibitor | – | 10 µM | inhibition | -11% |
| CC(C)(O)[C@H]1CC[C@H](Nc2ccc3ncc(-c4cccc(C(F)(F)F)c4)n3n2)CC1 | enzyme activity | inhibitor | – | 1 µM | remaining activity | 92% |
